According to ChEMBL document CHEMBL1124409, “Preparation and biodistribution of 1-[2-(3-[125I]iodo-4-aminophenyl)ethyl]-4-[3-(trifluoromethyl) phenyl]piperazine and 1-[2-(3-[125I]iodo-4-azidophenyl)ethyl]-4-[3-(trifluoromethyl)phenyl] piperazine” (J Med Chem, 1989):

Columns and labels:
Rattus norvegicus [1] = experiment: Biodistribution of the radio labelled compound (azido-[125I]-IPAPP) in rat muscle after 2 min of intravenous injection; format: ADME, organism-based, Muscle tissue; settings: in vivo
In short: (§1)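 Rats received the radioligand in 0.2 mL saline into the femoral vein under ether anesthesia. They were killed by cardiac excision at set times post-injection. Organs were removed and gamma-counted at about 50% efficiency. % dose/organ was calculated against diluted aliquots of the injected material. Values are the average of three rats.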

Rattus norvegicus [2] = experiment: Biodistribution of the radio labelled compound (azido-[125I]-IPAPP) in rat liver after 15 min of intravenous injection; format: ADME, organism-based; settings: in vivo; in short: as §1
Rattus norvegicus [3] = experiment: Biodistribution of the radio labelled compound (azido-[125I]-IPAPP) in rat brain after 30 min of intravenous injection; format: ADME, organism-based; settings: in vivo, 0.5 h; in short: as §1
Rattus norvegicus [4] = experiment: Ratio of biodistribution of the radio labelled compound (azido-[125I]-IPAPP) in rat brain to rat blood after 2 min of intravenous injection; format: ADME, organism-based
Rattus norvegicus [5] = experiment: Biodistribution of the radio labelled compound (azido-[125I]-IPAPP) in rat brain after 15 min of intravenous injection; format: ADME, organism-based; settings: in vivo; in short: as §1
Rattus norvegicus [6] = experiment: Biodistribution of the radio labelled compound (azido-[125I]-IPAPP) in rat liver after 2 min of intravenous injection; format: ADME, organism-based; settings: in vivo; in short: as §1
Rattus norvegicus [7] = experiment: Biodistribution of the radio labelled compound (azido-[125I]-IPAPP) in rat heart after 15 min of intravenous injection; format: ADME, organism-based; settings: in vivo; in short: as §1
Rattus norvegicus [8] = experiment: Biodistribution of the radio labelled compound (azido-[125I]-IPAPP) in rat blood after 2 min of intravenous injection; format: ADME, organism-based; settings: in vivo; in short: as §1
Rattus norvegicus [9] = experiment: Biodistribution of the radio labelled compound (azido-[125I]-IPAPP) in rat lungs after 2 min of intravenous injection; format: ADME, organism-based, Lung; settings: in vivo; in short: as §1
Rattus norvegicus [10] = experiment: Biodistribution of the radio labelled compound (azido-[125I]-IPAPP) in rat blood after 30 min of intravenous injection; format: ADME, organism-based; settings: in vivo, 0.5 h; in short: as §1
Rattus norvegicus [11] = experiment: Ratio of biodistribution of the radio labelled compound (azido-[125I]-IPAPP) in rat brain to rat blood after 30 min of intravenous injection; format: ADME, organism-based; settings: 0.5 h
Rattus norvegicus [12] = experiment: Biodistribution of the radio labelled compound (azido-[125I]-IPAPP) in rat heart after 2 min of intravenous injection; format: ADME, organism-based; settings: in vivo; in short: as §1
Rattus norvegicus [13] = experiment: Ratio of biodistribution of the radio labelled compound (azido-[125I]-IPAPP) in rat brain to rat blood after 15 min of intravenous injection; format: ADME, organism-based
Rattus norvegicus [14] = experiment: Biodistribution of the radio labelled compound (azido-[125I]-IPAPP) in rat muscle after 15 min of intravenous injection; format: ADME, organism-based, Muscle tissue; settings: in vivo; in short: as §1
Rattus norvegicus [15] = experiment: Biodistribution of the radio labelled compound (azido-[125I]-IPAPP) in rat lungs after 30 min of intravenous injection; format: ADME, organism-based, Lung; settings: in vivo, 0.5 h; in short: as §1
Rattus norvegicus [16] = experiment: Biodistribution of the radio labelled compound (azido-[125I]-IPAPP) in rat heart after 30 min of intravenous injection; format: ADME, organism-based; settings: in vivo, 0.5 h; in short: as §1
Rattus norvegicus [17] = experiment: Biodistribution of the radio labelled compound (azido-[125I]-IPAPP) in rat brain after 2 min of intravenous injection; format: ADME, organism-based; settings: in vivo; in short: as §1
Rattus norvegicus [18] = experiment: Biodistribution of the radio labelled compound (azido-[125I]-IPAPP) in rat muscle after 30 min of intravenous injection; format: ADME, organism-based, Muscle tissue; settings: in vivo, 0.5 h; in short: as §1
Rattus norvegicus [19] = experiment: Biodistribution of the radio labelled compound (azido-[125I]-IPAPP) in rat liver after 30 min of intravenous injection; format: ADME, organism-based; settings: in vivo, 0.5 h; in short: as §1
Rattus norvegicus [20] = experiment: Biodistribution of the radio labelled compound (azido-[125I]-IPAPP) in rat lungs after 15 min of intravenous injection; format: ADME, organism-based, Lung; settings: in vivo; in short: as §1
Rattus norvegicus [21] = experiment: Biodistribution of the radio labelled compound (azido-[125I]-IPAPP) in rat blood after 15 min of intravenous injection; format: ADME, organism-based; settings: in vivo; in short: as §1
Rattus norvegicus [22] = experiment: Ratio of biodistribution of the radio labelled compound ([125I]IPAPP) in rat brain to rat blood after 30 min of intravenous injection; format: ADME, organism-based; settings: 0.5 h
In short: (§2)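 Rats, three per time point, received the radioligand in 0.2 mL saline into the femoral vein under ether anesthesia. They were killed by cardiac excision at 2, 15 or 30 min. Brain and blood were removed and gamma-counted at about 50% efficiency. Percent dose per organ was taken as tissue counts divided by diluted aliquots of the injected material.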

Rattus norvegicus [23] = experiment: Ratio of biodistribution of the radio labelled compound ([125I]IPAPP) in rat brain to rat blood after 15 min of intravenous injection; format: ADME, organism-based; in short: as §2
Rattus norvegicus [24] = experiment: Ratio of biodistribution of the radio labelled compound ([125I]IPAPP) in rat brain to rat blood after 2 min of intravenous injection; format: ADME, organism-based; in short: as §2

Row | SMILES | Dose/organ (Rattus norvegicus [1]) | Dose/organ (Rattus norvegicus [2]) | Dose/organ (Rattus norvegicus [3]) | Dose/organ (Rattus norvegicus [5]) | Dose/organ (Rattus norvegicus [6]) | Dose/organ (Rattus norvegicus [7]) | Dose/organ (Rattus norvegicus [8]) | Dose/organ (Rattus norvegicus [9]) | Dose/organ (Rattus norvegicus [10]) | Dose/organ (Rattus norvegicus [12]) | Dose/organ (Rattus norvegicus [14]) | Dose/organ (Rattus norvegicus [15]) | Dose/organ (Rattus norvegicus [16]) | Dose/organ (Rattus norvegicus [17]) | Dose/organ (Rattus norvegicus [18]) | Dose/organ (Rattus norvegicus [19]) | Dose/organ (Rattus norvegicus [20]) | Dose/organ (Rattus norvegicus [21]) | further results
1 | [N-]=[N+]=Nc1ccc(CCN2CCN(c3cccc(C(F)(F)F)c3)CC2)cc1I | 11.8% | 34.3% | 0.75% | 0.667% | 32.5% | 0.548% | 9.74% | 6.5% | 2.76% | 1.4% | 16.6% | 1.73% | 0.372% | 0.503% | 14.4% | 28.5% | 2.15% | 3.21% | Ratio (Rattus norvegicus [4]): 0.499; Ratio (Rattus norvegicus [11]): 2.53; Ratio (Rattus norvegicus [13]): 1.99
2 | Nc1ccc(CCN2CCN(c3cccc(C(F)(F)F)c3)CC2)cc1I | 6.51% | 19.4% | 0.935% | 0.91% | 13.1% | 0.309% | 6.99% | 14.2% | 1.96% | 2.34% | 13.6% | 4.16% | 0.262% | 1.68% | 11.8% | 18.9% | 3.15% | 2.23% | Ratio (Rattus norvegicus [22]): 4.76; Ratio (Rattus norvegicus [23]): 4.92; Ratio (Rattus norvegicus [24]): 2.63
